Data from ChEMBL document CHEMBL5543163, “Druglike, 18F-labeled PET Tracers Targeting Fibroblast Activation Protein” (J Med Chem, 2024).

Key:
[1] = Octanol/water partition coefficient, logD of compound at 74 kBq incubated for 2 mins by gamma counter method; assay type: physicochemical
Procedure, shortened: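 Octanol and PBS phases were mixed and vortexed for 2 min, then centrifuged at 3,000 rpm for 10 min. Aliquots of 0.5 mL from each phase were γ-counted and corrected for mass and density. LogD was taken as log10 of the octanol/PBS radioactivity ratio.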

[2] = Stability in PBS assessed as compound remaining at 185 kBq measured upto 60 mins by radio-HPLC analysis; assay type: physicochemical; details: read-out: Stability
Procedure, shortened: (§1)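 Radiotracer was incubated at 37 °C for up to 60 min in PBS (0.01 M, pH 7.4) or in mouse plasma. Samples were deproteinized with an equal volume of cold ACN and centrifuged. The supernatant was analyzed by radio-HPLC with 30 s fractions γ-counted to give the intact fraction. Triplicates.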

[3] = Stability in CD1 mouse plasma assessed as compound remaining at 185 kBq measured upto 60 mins by radio-HPLC analysis; assay type: ADME, cell-free; details: read-out: Stability; procedure, shortened: as §1
[4] = Stability in PBS assessed as drug degradation at 185 kBq measured upto 60 mins by radio-HPLC analysis; assay type: physicochemical; details: buffer, 1 h; procedure, shortened: as §1
[5] = Stability in CD1 mouse plasma assessed as drug degradation at 185 kBq measured upto 60 mins by radio-HPLC analysis; assay type: ADME, cell-free; details: 1 h; procedure, shortened: as §1
[6] = Stability in female nude mouse harboring null mutation of CD1 antigen complex assessed as drug degradation at 5.1 to 7.4 MBq, iv measured at 60 mins by radio-HPLC analysis; assay type: ADME, organism-based; details: 1 h, dose 5.1-7.4 MBq
Procedure, shortened: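 Female CD1 nude mice received 5.1–7.4 MBq i.v. EDTA blood collected at 15, 30 and 60 min p.i. (n=3 per time point) was centrifuged to plasma, deproteinized with cold ACN and centrifuged. The supernatant was analyzed by radio-HPLC with 30 s fractions γ-counted to give the percent intact tracer.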

[7] = Drug uptake in blood of female nude mouse harboring null mutation of CD1 antigen complex at 5.1 to 7.4 MBq, iv measured after 15 to 60 mins by gamma counter analysis; assay type: ADME, organism-based; details: in vivo, dose lower 5.1 MBq, time lower 15 min, dose upper 7.4 MBq, time upper 60 min
Procedure, shortened: (§2)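 Female CD1 nude mice, 6–8 weeks old (20–25 g), received the radiotracer through the lateral tail vein. At 15, 30 and 60 min p.i. (n = 3 per time point) blood was drawn by cardiac puncture and the animals were euthanized. Organs were excised, weighed and γ-counted. Uptake is expressed as %ID/g.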

[8] = Drug uptake in liver of female nude mouse harboring null mutation of CD1 antigen complex at 5.1 to 7.4 MBq, iv measured after 15 to 60 mins by gamma counter analysis; assay type: ADME, organism-based; details: in vivo, dose lower 5.1 MBq, time lower 15 min, dose upper 7.4 MBq, time upper 60 min; procedure, shortened: as §2
[9] = Drug uptake in intestine of female nude mouse harboring null mutation of CD1 antigen complex at 5.1 to 7.4 MBq, iv measured after 15 to 60 mins by gamma counter analysis; assay type: ADME, organism-based; details: in vivo, dose lower 5.1 MBq, time lower 15 min, dose upper 7.4 MBq, time upper 60 min; procedure, shortened: as §2
[10] = Drug uptake in kidney of female nude mouse harboring null mutation of CD1 antigen complex assessed as increase in renal excretion at 5.1 to 7.4 MBq, iv measured after 15 to 60 mins by gamma counter analysis; assay type: ADME, organism-based; details: in vivo, dose lower 5.1 MBq, time lower 15 min, dose upper 7.4 MBq, time upper 60 min; procedure, shortened: as §2
[11] = Drug uptake in urinary bladder of female nude mouse harboring null mutation of CD1 antigen complex assessed as increase in renal excretion at 5.1 to 7.4 MBq, iv measured after 15 to 60 mins by gamma counter analysis; assay type: ADME, organism-based; details: in vivo, dose lower 5.1 MBq, time lower 15 min, dose upper 7.4 MBq, time upper 60 min; procedure, shortened: as §2
[12] = Drug uptake in tumor of female nude mouse harboring null mutation of CD1 antigen complex xenografted with human U-87 MG cells at 5 to 7.4 MBq, iv measured at 60 mins by PET/CT analysis; assay type: ADME, organism-based, Neoplasm; details: in vivo, 1 h, dose 5-7.4 MBq
Procedure, shortened: (§3)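 U-87MG xenografts (5×10^6 cells, subcutaneous flank) were grown in female CD1 nude mice to about 200 mm3. Dynamic whole-body PET over 60 min p.i. was followed by CT. Images were reconstructed with OSEM 3D and expressed as %ID/mL to give time-activity curves. For blocking, the FAP inhibitor (5 mg/kg) was given via the tail vein 30 min before the tracer; n=4.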

[13] = Drug uptake in tumor of female nude mouse harboring null mutation of CD1 antigen complex xenografted with human U-87 MG cells at 5 to 7.4 MBq, iv pretreated with (S)-N-(2-(2-cyano-4,4-difluoropyrrolidin-1-yl)-2-oxoethyl)quinoline-4-carboxamide for 30 mins followed by radioligand addition and measured measured after 60 mins by PET/CT analysis; assay type: ADME, organism-based, Neoplasm; details: in vivo, 1 h, dose 5-7.4 MBq; procedure, shortened: as §3
[14] = Drug uptake in skull of female nude mouse harboring null mutation of CD1 antigen complex xenografted with human U-87 MG cells at 5 to 7.4 MBq, iv measured after 60 mins by gamma counter analysis; assay type: ADME, organism-based; details: in vivo, 1 h, dose 5-7.4 MBq
[15] = Ratio of drug level in tumor to muscle of female nude mouse harboring null mutation of CD1 antigen complex xenografted with human U-87 MG cells at 5 to 7.4 MBq, iv measured at 60 mins postinjection by gamma counter analysis; assay type: ADME, organism-based; details: in vivo, 1 h, dose 5-7.4 MBq
Procedure, shortened: (§4)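 Subcutaneous U-87MG xenografts (5×10^6 cells in DPBS, hind flank) were grown in female CD1 nude mice to about 200 mm3. After tail-vein radiotracer injection and a 60 min dynamic PET scan, tissues were harvested at 60 min p.i. and γ-counted (%ID/g). Tumor-to-tissue ratios are means ± SD of individual ratios, n=4 per tracer.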

[16] = Ratio of drug level in tumor to blood of female nude mouse harboring null mutation of CD1 antigen complex xenografted with human U-87 MG cells at 5 to 7.4 MBq, iv measured at 60 mins postinjection by gamma counter analysis; assay type: ADME, organism-based; details: tumour, 1 h, dose 5-7.4 MBq; procedure, shortened: as §4
[17] = Ratio of drug level in tumor to small intestine of female nude mouse harboring null mutation of CD1 antigen complex xenografted with human U-87 MG cells at 5 to 7.4 MBq, iv measured at 60 mins postinjection by gamma counter analysis; assay type: ADME, organism-based; details: in vivo, 1 h, dose 5-7.4 MBq; procedure, shortened: as §4
[18] = Ratio of drug level in tumor to liver of female nude mouse harboring null mutation of CD1 antigen complex xenografted with human U-87 MG cells at 5 to 7.4 MBq, iv measured at 60 mins postinjection by gamma counter analysis; assay type: ADME, organism-based; details: in vivo, 1 h, dose 5-7.4 MBq; procedure, shortened: as §4
[19] = Drug uptake in tumor of female nude mouse harboring null mutation of CD1 antigen complex xenografted with human U-87 MG cells with increased FAP positive tumor area at 5 to 7.4 MBq, iv measured after 60 mins by immunohistochemistry analysis; assay type: ADME, organism-based, Neoplasm; details: in vivo, 1 h, dose 5-7.4 MBq
[20] = Drug uptake in tumor of female nude mouse harboring null mutation of CD1 antigen complex xenografted with human HT-29 cells with decreased FAP positive tumor area at 5 to 7.4 MBq, iv measured after 60 mins by immunohistochemistry analysis; assay type: ADME, organism-based, Neoplasm; details: in vivo, 1 h, dose 5-7.4 MBq
[21] = Drug uptake in bone structures of female nude mouse harboring null mutation of CD1 antigen complex xenografted with human U-87 MG cells at 5 to 7.4 MBq, iv measured after 60 mins by gamma counter analysis; assay type: ADME, organism-based, Bone element; details: in vivo, 1 h, dose 5-7.4 MBq
[22] = target: T1, Prolyl endopeptidase FAP (Homo sapiens, UniProt Q12884); test: Inhibition of FAP (unknown origin) using Z-Gly-Pro-7-amino-4-methylcoumarine as fluorogenic substrate preincubated for 15 mins followed by substrate addition and measured after 15 mins
T1 sequence (Q12884 whole entry): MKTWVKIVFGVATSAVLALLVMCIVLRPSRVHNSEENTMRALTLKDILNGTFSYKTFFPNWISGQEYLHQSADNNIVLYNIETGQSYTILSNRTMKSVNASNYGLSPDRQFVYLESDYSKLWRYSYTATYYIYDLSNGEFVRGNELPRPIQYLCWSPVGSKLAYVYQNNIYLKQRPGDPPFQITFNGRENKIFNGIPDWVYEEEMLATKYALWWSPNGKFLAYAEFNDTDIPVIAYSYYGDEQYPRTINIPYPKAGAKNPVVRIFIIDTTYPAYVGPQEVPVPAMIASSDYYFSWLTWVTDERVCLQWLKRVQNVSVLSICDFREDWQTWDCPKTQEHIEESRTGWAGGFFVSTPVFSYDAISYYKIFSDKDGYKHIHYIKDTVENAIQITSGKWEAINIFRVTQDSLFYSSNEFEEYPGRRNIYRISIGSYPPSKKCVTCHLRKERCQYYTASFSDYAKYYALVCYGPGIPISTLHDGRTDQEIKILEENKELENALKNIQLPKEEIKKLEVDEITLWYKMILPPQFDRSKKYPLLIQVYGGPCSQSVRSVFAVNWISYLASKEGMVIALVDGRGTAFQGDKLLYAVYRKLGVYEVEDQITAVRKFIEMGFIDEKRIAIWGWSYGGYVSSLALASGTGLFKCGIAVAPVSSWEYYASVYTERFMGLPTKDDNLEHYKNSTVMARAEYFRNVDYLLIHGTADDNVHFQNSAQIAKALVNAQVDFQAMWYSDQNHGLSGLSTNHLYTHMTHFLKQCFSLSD

[23] = target: Dipeptidyl peptidase 4 (Homo sapiens, UniProt P27487); test: Inhibition of DPP4 (unknown origin) using Ala-Pro-paranitroanilide as chromogenic substrate preincubated for 15 mins followed by substrate addition and measured after 15 mins
[24] = target: Dipeptidyl peptidase 8 (Homo sapiens, UniProt Q6V1X1); test: Inhibition of DPP8 (unknown origin) using Ala-Pro-paranitroanilide as chromogenic substrate preincubated for 15 mins followed by substrate addition and measured after 15 mins
[25] = target: Dipeptidyl peptidase 9 (Homo sapiens, UniProt Q86TI2); test: Inhibition of DPP9 (unknown origin) using Ala-Pro-paranitroanilide as chromogenic substrate preincubated for 15 mins followed by substrate addition and measured after 15 mins
[26] = target: Dipeptidyl peptidase 2 (Homo sapiens, UniProt Q9UHL4); test: Inhibition of DPP2 (unknown origin) using Lys-Ala-pNA as substrate preincubated for 15 mins followed by substrate addition and measured after 15 mins
[27] = target: T2, Prolyl endopeptidase (Homo sapiens, UniProt P48147); test: Inhibition of PREP (unknown origin) using N-succinyl-Gly-Pro-AMC as substrate preincubated for 15 mins followed by substrate addition and measured after 15 mins
T2 sequence (P48147 whole entry): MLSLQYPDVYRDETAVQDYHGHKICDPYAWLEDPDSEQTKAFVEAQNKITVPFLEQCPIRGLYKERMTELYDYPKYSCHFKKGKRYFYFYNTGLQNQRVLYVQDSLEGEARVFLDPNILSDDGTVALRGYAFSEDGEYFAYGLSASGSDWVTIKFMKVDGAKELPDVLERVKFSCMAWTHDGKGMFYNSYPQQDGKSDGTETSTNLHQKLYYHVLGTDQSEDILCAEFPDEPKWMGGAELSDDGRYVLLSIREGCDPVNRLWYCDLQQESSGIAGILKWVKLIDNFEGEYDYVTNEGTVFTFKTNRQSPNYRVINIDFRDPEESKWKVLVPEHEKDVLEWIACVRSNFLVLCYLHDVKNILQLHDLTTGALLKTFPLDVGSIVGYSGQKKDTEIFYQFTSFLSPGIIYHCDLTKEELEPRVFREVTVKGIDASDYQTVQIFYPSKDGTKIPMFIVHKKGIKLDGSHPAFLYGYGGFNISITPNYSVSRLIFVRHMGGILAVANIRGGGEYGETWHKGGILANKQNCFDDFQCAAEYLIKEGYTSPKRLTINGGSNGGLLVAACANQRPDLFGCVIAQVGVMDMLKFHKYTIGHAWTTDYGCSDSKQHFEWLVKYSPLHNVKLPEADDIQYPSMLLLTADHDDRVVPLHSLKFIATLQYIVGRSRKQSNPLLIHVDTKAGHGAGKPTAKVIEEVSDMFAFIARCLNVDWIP

Dipeptidyl peptidase 4, sequence (P27487 whole entry): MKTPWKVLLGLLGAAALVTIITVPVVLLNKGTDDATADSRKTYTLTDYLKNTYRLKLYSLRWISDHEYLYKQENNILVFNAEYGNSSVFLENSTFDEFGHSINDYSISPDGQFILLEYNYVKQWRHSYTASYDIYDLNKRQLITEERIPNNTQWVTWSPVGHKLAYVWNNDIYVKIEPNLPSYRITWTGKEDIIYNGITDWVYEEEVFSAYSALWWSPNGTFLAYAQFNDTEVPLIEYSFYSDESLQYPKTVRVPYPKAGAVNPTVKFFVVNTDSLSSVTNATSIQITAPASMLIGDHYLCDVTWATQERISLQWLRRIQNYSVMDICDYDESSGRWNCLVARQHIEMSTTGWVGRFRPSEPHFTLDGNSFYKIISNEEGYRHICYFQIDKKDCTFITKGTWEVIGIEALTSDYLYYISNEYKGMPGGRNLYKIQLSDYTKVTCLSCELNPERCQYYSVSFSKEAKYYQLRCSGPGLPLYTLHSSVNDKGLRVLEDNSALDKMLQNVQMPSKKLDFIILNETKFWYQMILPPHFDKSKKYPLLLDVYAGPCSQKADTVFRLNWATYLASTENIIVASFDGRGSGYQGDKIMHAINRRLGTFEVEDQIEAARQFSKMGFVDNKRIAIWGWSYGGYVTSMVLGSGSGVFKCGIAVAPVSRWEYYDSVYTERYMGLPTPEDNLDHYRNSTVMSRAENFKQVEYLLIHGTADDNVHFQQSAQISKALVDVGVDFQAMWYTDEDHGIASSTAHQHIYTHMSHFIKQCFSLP
Dipeptidyl peptidase 8, sequence (Q6V1X1 whole entry): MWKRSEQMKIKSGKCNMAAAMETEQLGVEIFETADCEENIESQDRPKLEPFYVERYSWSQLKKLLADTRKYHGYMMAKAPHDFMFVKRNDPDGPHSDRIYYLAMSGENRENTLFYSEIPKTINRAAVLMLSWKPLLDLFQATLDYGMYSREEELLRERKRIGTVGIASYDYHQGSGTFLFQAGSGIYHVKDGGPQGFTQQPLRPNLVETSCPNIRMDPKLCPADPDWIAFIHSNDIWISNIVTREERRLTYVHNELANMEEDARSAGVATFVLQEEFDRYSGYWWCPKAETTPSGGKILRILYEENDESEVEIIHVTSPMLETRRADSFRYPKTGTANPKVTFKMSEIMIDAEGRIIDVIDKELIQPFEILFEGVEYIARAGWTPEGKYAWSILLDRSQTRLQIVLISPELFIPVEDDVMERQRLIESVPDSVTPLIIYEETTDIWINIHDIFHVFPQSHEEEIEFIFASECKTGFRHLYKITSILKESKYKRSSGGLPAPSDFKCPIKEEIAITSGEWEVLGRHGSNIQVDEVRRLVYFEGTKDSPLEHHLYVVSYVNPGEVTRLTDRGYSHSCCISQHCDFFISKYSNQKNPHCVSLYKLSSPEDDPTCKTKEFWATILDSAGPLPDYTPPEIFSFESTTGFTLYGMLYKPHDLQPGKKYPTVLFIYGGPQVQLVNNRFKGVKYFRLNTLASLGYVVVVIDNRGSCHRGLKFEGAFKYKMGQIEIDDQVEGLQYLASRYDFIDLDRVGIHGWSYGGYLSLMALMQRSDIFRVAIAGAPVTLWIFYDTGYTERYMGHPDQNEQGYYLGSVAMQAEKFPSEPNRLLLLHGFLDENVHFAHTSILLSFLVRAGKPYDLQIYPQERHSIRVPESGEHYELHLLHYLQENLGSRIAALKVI
Dipeptidyl peptidase 9, sequence (Q86TI2 whole entry): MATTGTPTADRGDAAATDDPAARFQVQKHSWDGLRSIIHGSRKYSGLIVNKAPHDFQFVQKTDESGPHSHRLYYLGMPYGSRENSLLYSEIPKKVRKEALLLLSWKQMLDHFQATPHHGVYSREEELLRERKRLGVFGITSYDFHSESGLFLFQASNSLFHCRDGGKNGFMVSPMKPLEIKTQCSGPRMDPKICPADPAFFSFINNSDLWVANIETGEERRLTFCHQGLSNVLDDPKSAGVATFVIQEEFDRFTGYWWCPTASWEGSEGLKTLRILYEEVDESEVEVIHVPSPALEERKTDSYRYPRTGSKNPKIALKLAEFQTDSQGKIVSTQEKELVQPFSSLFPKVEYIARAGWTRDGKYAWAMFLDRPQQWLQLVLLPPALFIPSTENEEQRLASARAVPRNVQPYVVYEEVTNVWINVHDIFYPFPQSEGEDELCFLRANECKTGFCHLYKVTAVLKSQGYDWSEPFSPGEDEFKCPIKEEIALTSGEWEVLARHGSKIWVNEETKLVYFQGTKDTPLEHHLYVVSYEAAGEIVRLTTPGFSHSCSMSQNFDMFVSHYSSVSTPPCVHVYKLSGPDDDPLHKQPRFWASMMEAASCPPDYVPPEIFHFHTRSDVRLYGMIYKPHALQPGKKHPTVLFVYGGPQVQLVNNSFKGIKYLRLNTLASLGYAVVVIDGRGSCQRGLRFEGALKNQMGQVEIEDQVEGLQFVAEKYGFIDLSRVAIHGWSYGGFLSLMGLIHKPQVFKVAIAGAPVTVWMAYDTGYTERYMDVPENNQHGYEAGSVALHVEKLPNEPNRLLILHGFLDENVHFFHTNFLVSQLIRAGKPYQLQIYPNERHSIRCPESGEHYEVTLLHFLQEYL

For `N#C[C@@H]1CC(F)(F)CN1C(=O)CNC(=O)c1ccnc2ccc(OCC(O)C(O)C[18F])cc12` (some centres not stated), the logD at 2 min [1] was -0.27, the remaining at 1 h, 185 kBq [2] was greater than 70% and the remaining at 1 h, 185 kBq [3] was greater than 70%. For the same molecule, the Stability [4] was “Stable”, the Stability [5] was “Stable” and the Stability [6] was “Unstable”. For the same molecule, the Drug uptake [7] was 0.13 % ID/g, the Drug uptake [8] was “Active” and the Drug uptake [9] was “Active”. For the same molecule, the Drug uptake [10] was “Active”, the Drug uptake [11] was “Active” and the Drug uptake [12] was less than 3 %ID/ml. For the same molecule, the Drug uptake [13] was “Not Active”, the Drug uptake [14] was “Active” and the Ratio [15] was 5.26. For the same molecule, the Ratio [16] was 6.56, the Ratio [17] was 0.12 and the Ratio [18] was 1.67. The Drug uptake [19] was “Active”, the Drug uptake [20] was “Not Active” and the Drug uptake [21] was “Active”.
`COC(CF)COc1ccc2nccc(C(=O)NCC(=O)N3CC(F)(F)C[C@H]3C#N)c2c1` (some centres not stated) showed an IC50 [22] of 0.0014 µM, an IC50 [23] greater than 10 µM and an IC50 [24] of 5.8 µM. It also gave an IC50 [25] of 1.6 µM, an IC50 [26] greater than 10 µM and an IC50 [27] greater than 10 µM.
